In ChEMBL document CHEMBL1140034, “Conformationally constrained analogues of diacylglycerol. 30. An investigation of diacylglycerol-lactones containing heteroaryl groups reveals compounds with high selectivity for Ras guanyl nucleotide-releasing proteins” (J Med Chem, 2008):

Legend:
[1] = biological target: Protein kinase C alpha type (Homo sapiens, UniProt P17252); test: Displacement of [3H]PDBu from human recombinant PKCalpha expressed in Escherichia coli […] (DE3)
How it was run: (§1)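 Competition binding: displacement of bound [20-3H]phorbol 12,13-dibutyrate from recombinant PKC alpha or RasGRP3 measured in the presence of phosphatidylserine. IC50 obtained by fitting data points to the theoretical competition curve; Ki calculated from the corresponding IC50.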

[2] = Lipophilicity, SlogP of the compound; format: physicochemical; conditions: octanol/water
[3] = Ratio of Ki for human recombinant PKCalpha to RasGRP3
How it was run: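 Ki values for PKC alpha and RasGRP3 each come from [20-3H]PDBu displacement from the recombinant protein in the presence of phosphatidylserine, with IC50 fitted to the theoretical competition curve and converted to Ki. The ratio is Ki(PKC alpha)/Ki(RasGRP3).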

[4] = biological target: T1, Ras guanyl-releasing protein 3 (Homo sapiens, UniProt Q8IV61); test: Displacement of [3H]PDBu from RasGRP3 expressed in cells; format: cell-based; how it was run: as §1
T1 sequence (Q8IV61 whole entry): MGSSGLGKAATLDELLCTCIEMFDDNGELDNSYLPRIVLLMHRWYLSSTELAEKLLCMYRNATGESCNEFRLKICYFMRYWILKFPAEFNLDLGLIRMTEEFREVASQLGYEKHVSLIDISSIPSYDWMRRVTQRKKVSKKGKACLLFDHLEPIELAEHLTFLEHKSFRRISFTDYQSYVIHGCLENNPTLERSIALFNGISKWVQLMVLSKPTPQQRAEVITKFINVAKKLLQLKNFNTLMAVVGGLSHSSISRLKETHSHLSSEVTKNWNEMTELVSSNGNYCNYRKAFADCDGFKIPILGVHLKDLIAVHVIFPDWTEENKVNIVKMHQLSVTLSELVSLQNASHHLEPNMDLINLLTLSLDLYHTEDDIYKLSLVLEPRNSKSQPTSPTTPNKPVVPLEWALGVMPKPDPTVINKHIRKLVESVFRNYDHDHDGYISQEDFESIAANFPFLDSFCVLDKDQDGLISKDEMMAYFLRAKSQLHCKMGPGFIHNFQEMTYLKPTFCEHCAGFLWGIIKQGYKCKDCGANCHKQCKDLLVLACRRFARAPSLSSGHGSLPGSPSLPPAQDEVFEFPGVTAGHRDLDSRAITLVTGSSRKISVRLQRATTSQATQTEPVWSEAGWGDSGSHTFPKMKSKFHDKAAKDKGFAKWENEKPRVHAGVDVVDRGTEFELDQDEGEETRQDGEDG

SMILES	Ki [1] [nM]	logP [2]	Ratio Ki [3]	Ki [4] [nM]
CN(C)c1ccc(C(=O)OCC2(CO)C/C(=C/c3cnc4ccccc4c3)C(=O)O2)cc1 (centres undefined)	4880	3.22	3	1410
COc1ccc(C(=O)OCC2(CO)C/C(=C\c3ccccn3)C(=O)O2)cc1 (centres undefined)	1130	2.01	32	35.8
CCCC(CCC)C(=O)OCC1(CO)C/C(=C/c2cccnc2)C(=O)O1 (centres undefined)	3270	2.9	5	670
CN(C)c1ccc(C(=O)OCC2(CO)C/C(=C\c3ccc([N+](=O)[O-])cc3)C(=O)O2)cc1 (centres undefined)	343	–	90	–
CCCC(CCC)C(=O)OCC1(CO)C/C(=C/c2cnc3ccccc3c2)C(=O)O1 (centres undefined)	177	4.06	5	32.2
COc1ccc(C(=O)OCC2(CO)C/C(=C/c3cnc4ccccc4c3)C(=O)O2)cc1 (centres undefined)	5100	3.16	6	907
CN(C)c1ccc(C(=O)OCC2(CO)C/C(=C\c3ccc4ccccc4n3)C(=O)O2)cc1 (centres undefined)	150	3.22	14	11
CC(C)CC(CC(=O)OCC1(CO)C/C(=C\c2ccccn2)C(=O)O1)CC(C)C (centres undefined)	4.6	3.78	–	0.2
COc1ccc(C(=O)OCC2(CO)C/C(=C\c3cnc4ccccc4c3)C(=O)O2)cc1 (centres undefined)	144	3.16	8	17.4
CCCC(CCC)C(=O)OCC1(CO)C/C(=C\c2ccccn2)C(=O)O1 (centres undefined)	86.3	2.9	119	0.72
CCCC(CCC)C(=O)OCC1(CO)C/C(=C\c2cnc3ccccc3c2)C(=O)O1 (centres undefined)	13.8	4.06	27	0.52
CCCC(CCC)C(=O)OCC1(CO)C/C(=C\c2cccnc2)C(=O)O1 (centres undefined)	76	2.9	47	1.6
CCCC(CCC)C(=O)OCC1(CO)C/C(=C\c2ccc3ccccc3n2)C(=O)O1 (centres undefined)	51.9	4.06	31	1.7
COc1ccc(C(=O)OCC2(CO)C/C(=C/c3ccccn3)C(=O)O2)cc1 (centres undefined)	27100	2.01	11	2470
CCCC(CCC)C(=O)OCC1(CO)C/C(=C/c2ccccn2)C(=O)O1 (centres undefined)	1370	2.9	16	83
CCCC(CCC)C(=O)OCC1(CO)C/C(=C\c2ccncc2)C(=O)O1 (centres undefined)	627	2.9	45	13.8
CN(C)c1ccc(C(=O)OCC2(CO)C/C(=C/c3ccncc3)C(=O)O2)cc1 (centres undefined)	33200	2.07	14	2360
COc1ccc(C(=O)OCC2(CO)C/C(=C/c3ccncc3)C(=O)O2)cc1 (centres undefined)	25400	2.01	7	3660

SMILES	Ki [1] [nM]	logP [2]	Ratio Ki [3]	Ki [4] [nM]
CCCC(CCC)C(=O)OCC1(CO)C/C(=C/c2ccncc2)C(=O)O1 (centres undefined)	870	2.9	20	44
CN(C)c1ccc(C(=O)OCC2(CO)C/C(=C\c3ccncc3)C(=O)O2)cc1 (centres undefined)	1110	2.07	19	54
CN(C)c1ccc(C(=O)OCC2(CO)C/C(=C\c3ccccn3)C(=O)O2)cc1 (centres undefined)	1020	2.07	43	23.8
COc1ccc(C(=O)OCC2(CO)C/C(=C\c3cn(C)c4ccccc34)C(=O)O2)cc1 (centres undefined)	212	3.46	64	3.3
COc1ccc(C(=O)OCC2(CO)C/C(=C/c3ccc4ccccc4n3)C(=O)O2)cc1 (centres undefined)	2940	3.16	2	1390
COc1ccc(C(=O)OCC2(CO)C/C(=C/c3cccnc3)C(=O)O2)cc1 (centres undefined)	21200	2.01	4	5500
CCCC(CCC)C(=O)OCC1(CO)C/C(=C\c2cn(C)c3ccccc23)C(=O)O1 (centres undefined)	29.7	4.36	165	0.18
COc1ccc(C(=O)OCC2(CO)C/C(=C\c3ccc4ccccc4n3)C(=O)O2)cc1 (centres undefined)	132	3.16	16	8.2
CCCC(CCC)C(=O)OCC1(CO)C/C(=C/c2ccc3ccccc3n2)C(=O)O1 (centres undefined)	78.8	4.06	17	4.6
CC(C)CC(CC(=O)OCC1(CO)C/C(=C\c2cn(C)c3ccccc23)C(=O)O1)CC(C)C (centres undefined)	14.8	5.24	–	0.7
COc1ccc(C(=O)OCC2(CO)C/C(=C\c3cccnc3)C(=O)O2)cc1 (centres undefined)	810	2.01	10	81
CN(C)c1ccc(C(=O)OCC2(CO)C/C(=C\c3cn(C)c4ccccc34)C(=O)O2)cc1 (centres undefined)	174	3.22	47	3.7
CN(C)c1ccc(C(=O)OCC2(CO)C/C(=C\c3cnc4ccccc4c3)C(=O)O2)cc1 (centres undefined)	755	3.22	6	137
COc1ccc(C(=O)OCC2(CO)C/C(=C\c3ccc([N+](=O)[O-])cc3)C(=O)O2)cc1 (centres undefined)	136	–	20	6.7
COc1ccc(C(=O)OCC2(CO)C/C(=C\c3ccncc3)C(=O)O2)cc1 (centres undefined)	1450	2.01	27	54.2
CN(C)c1ccc(C(=O)OCC2(CO)C/C(=C\c3cccnc3)C(=O)O2)cc1 (centres undefined)	790	2.07	13	59
CN(C)c1ccc(C(=O)OCC2(CO)C/C(=C/c3cccnc3)C(=O)O2)cc1 (centres undefined)	34100	2.07	20	1970
CN(C)c1ccc(C(=O)OCC2(CO)C/C(=C/c3ccc4ccccc4n3)C(=O)O2)cc1 (centres undefined)	15800	3.22	8	2040
